The text below walks through data of ChEMBL document CHEMBL3352070, “Dammarane triterpenes as potential SIRT1 activators from the leaves of Panax ginseng” (J Nat Prod, 2014).

Active and inactive are the calls of the source. No cut-off for these calls is given here.

The target of data set [1] is T1, NAD-dependent protein deacetylase sirtuin-1 (Homo sapiens) (UniProt Q96EB6).
T1 sequence (whole entry): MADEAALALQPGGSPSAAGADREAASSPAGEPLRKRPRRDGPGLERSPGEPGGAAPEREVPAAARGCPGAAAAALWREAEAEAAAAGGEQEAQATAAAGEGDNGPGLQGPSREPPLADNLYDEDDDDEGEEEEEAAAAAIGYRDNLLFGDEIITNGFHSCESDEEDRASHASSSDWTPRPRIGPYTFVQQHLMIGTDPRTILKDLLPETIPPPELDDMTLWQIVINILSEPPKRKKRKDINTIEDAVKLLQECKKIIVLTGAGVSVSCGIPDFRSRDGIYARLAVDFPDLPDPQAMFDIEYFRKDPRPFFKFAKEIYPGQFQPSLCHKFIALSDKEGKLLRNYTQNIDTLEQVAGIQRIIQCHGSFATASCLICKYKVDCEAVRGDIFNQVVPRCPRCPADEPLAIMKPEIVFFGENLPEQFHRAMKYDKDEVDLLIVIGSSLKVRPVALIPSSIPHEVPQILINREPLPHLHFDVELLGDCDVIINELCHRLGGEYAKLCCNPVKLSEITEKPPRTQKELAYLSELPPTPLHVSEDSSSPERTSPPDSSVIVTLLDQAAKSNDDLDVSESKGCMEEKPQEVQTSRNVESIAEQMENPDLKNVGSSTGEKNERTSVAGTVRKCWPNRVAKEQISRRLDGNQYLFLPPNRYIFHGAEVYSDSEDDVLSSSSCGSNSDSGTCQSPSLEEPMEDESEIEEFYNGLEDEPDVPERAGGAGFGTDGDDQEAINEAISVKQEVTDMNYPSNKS
The experiment in a line: Activation of SIRT1 (unknown origin) at 10 to 20 ug/mL using Fluor de Lys-SIRT1 peptide by in vitro enzyme-based SIRT1-NAD/NADH assay. A digest of the protocol: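 SIRT1 enzyme at 0.02 U/μL in Tris-HCl pH 8.0 buffer with BSA, MgCl2, KCl and NaCl, preincubated with compound for 5 min at room temperature. Reaction started with 500 μM NAD+ and 100 μM Fluor de Lys-SIRT1 substrate (stock solution), run 1 h at room temperature. Quenched with Developer II plus 2 mM nicotinamide for 30 min, then fluorescence read at ex 360/em 450 nm. DMSO and no-enzyme controls.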

Data set [2] has as its target T1, NAD-dependent protein deacetylase sirtuin-1 (Homo sapiens). Briefly: Activation of flag-tagged SIRT1 (unknown origin) expressed in HEK293 cells at 2.5 to 5 ug/mL after 12 hrs by SIRT1-p53 luciferase reporter gene based assay. The data set is classed as cell-based.
A further data set concerns HEK293. Briefly: Toxicity against HEK293 cells at 10 to 20 ug/ml. The data set is classed as cell-based. The following applies: human.
The target of data set [3] is T1, NAD-dependent protein deacetylase sirtuin-1 (Homo sapiens). Briefly: Activation of SIRT1 (unknown origin) expressed in HEK293 cells assessed as increase in NAD+/NADH ratio at 2.5 to 5 ug/mL after 12 hrs. The data set is classed as cell-based. A digest of the protocol: (§1)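 HEK293 cells grown in DMEM with 10% FBS at 37 °C, 5% CO2, and treated with compound for 12 h. NAD+/NADH ratio measured in whole-cell extracts with a red-fluorescence NAD/NADH quantitation kit.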

The target is the same in data set [4]. The experiment in a line: Activation of flag-tagged SIRT1 (unknown origin) expressed in HEK293 cells after 12 hrs by SIRT1-p53 luciferase reporter gene based assay. The data set is classed as cell-based.
For data set [5] the target is unchanged. The experiment in a line: Activation of flag-tagged SIRT1 (unknown origin) expressed in HEK293 cells at 10 to 20 ug/mL after 12 hrs by SIRT1-p53 luciferase reporter gene based assay. The data set is classed as cell-based.
The target is the same in data set [6]. The experiment in a line: Activation of SIRT1 (unknown origin) expressed in HEK293 cells assessed as increase in NAD+/NADH ratio at 10 to 20 ug/mL after 12 hrs. The data set is classed as cell-based. A digest of the protocol:
as §1

Regarding `CC(C)=CC/C=C(\C)[C@H]1CC[C@]2(C)[C@@H]1[C@H](O)C[C@@H]1[C@@]3(C)CC[C@H](O)C(C)(C)[C@@H]3[C@@H](O)C[C@]12C`, the Activity result in data set [1] is “Dose-dependent effect”; with HEK293 it was “Toxic”. The outcome in data set [2] and in data set [3] was Active.
In the case of `CC(C)=CCC[C@@](C)(O)[C@H]1CC[C@]2(C)[C@@H]1[C@H](O)C[C@@H]1[C@@]3(C)CC[C@H](O[C@@H]4O[C@H](CO)[C@@H](O)[C@H](O)[C@H]4O[C@@H]4O[C@H](CO)[C@@H](O)[C@H](O)[C@H]4O)C(C)(C)[C@@H]3CC[C@]12C`, the Activity result in data set [4] was “Dose-dependent effect”.
As to `CC(C)=CCC[C@](C)(O)[C@H]1CC[C@]2(C)[C@@H]1C(=O)C[C@@H]1[C@@]3(C)CCC(=O)C(C)(C)[C@@H]3[C@@H](O)C[C@]12C`, in data set [1], the Activity entry was “Dose-dependent effect”. Further, the outcome in data set [5] and in data set [6] was Active.
In the case of `CC(C)(O)/C=C/C[C@](C)(O)[C@H]1CC[C@]2(C)[C@@H]1C(=O)C[C@@H]1[C@@]3(C)CCC(=O)C(C)(C)[C@@H]3[C@@H](O)C[C@]12C`, the Activity entry in data set [1] was “Dose-dependent effect”. For the same molecule, the result in data set [5] and in data set [6] was Active.
On to `CC(C)=CCC[C@](C)(O)[C@H]1CC[C@]2(C)[C@@H]1[C@H](O)C[C@@H]1[C@@]3(C)CC[C@H](O[C@@H]4O[C@H](CO)[C@@H](O)[C@H](O)[C@H]4O[C@@H]4O[C@H](CO)[C@@H](O)[C@H](O)[C@H]4O)C(C)(C)[C@@H]3CC[C@]12C`, for which the Activity result in data set [1] is “Dose-dependent effect”; in the data set with HEK293 it was “Toxic”. Besides, the outcome in data set [2], in data set [3] and in data set [4] was Active.
